ChEMBL document CHEMBL1122442, “Antifertility agents. 38. Effect of the side chain and its position on the activity of 3,4-diarylchromans” (1983)
Activity calls are given as the source filed them. The calls are words filed in the database; no cut-off is given here.

Tests used:
[1] = species: Rattus norvegicus; test: Effective dose for antiimplantation activity in male albino rats; assay type: functional; details: in the assay text read “female” for “male”
Summary of the method: (§1)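 Colony-bred adult female albino rats (150-170 g) mated with fertile coeval males; suspension in gum acacia given orally on days 1-7 postcoitum; positive only when implants were wholly absent from both uterine horns.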

[2] = biological target: T1, Estrogen receptor (Rattus norvegicus) (UniProt P06211+Q62986)
[3] = species: Rattus norvegicus; test: Effective dose for anti-implantation activity in male albino rats; Nil; assay type: functional, organism-based; details: in the assay text read “female” for “male”; summary of the method: as §1
[4] = tested on: Rattus norvegicus; test: Effective dose for antiimplantation activity in male albino rats at 2 mg/Kg;IN-Inactive; assay type: functional, organism-based; details: in the assay text read “female” for “male”; summary of the method: as §1
[5] = tested on: Rattus norvegicus; test: Effective dose for anti-implantation activity in female albino rats at 10 mg/kg; IN-Inactive
[6] = biological target: T1, Estrogen receptor (Rattus norvegicus); test: Relative binding affinity for uterine cytosol 17-beta-estradiol receptor from immature rats; N-Nil; assay type: protein assay
Summary of the method: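 Competitive binding against 17β-estradiol for uterine cytosol receptor from immature Charles Foster rats aged 21-25 days; dextran-coated charcoal removes unbound steroid; expressed as relative binding affinity.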

[7] = tested on: Rattus norvegicus; test: Effective dose for anti-implantation activity in female albino rats at 10 mg/kg; A-Active
[8] = biological target: T1, Estrogen receptor (Rattus norvegicus); test: Effect on uterine weight gain in immature rats by subcutaneous dose; N-Nil; assay type: functional
Summary of the method: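 Immature rats (25-30 g); dosed subcutaneously once daily for 3 days in 0.2 mL saline/propylene glycol (1:1, v/v); estrogenicity read as uterine weight gain.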

SMILES	ED100 [1]	ED100 [4]	other results
COc1ccc2c(c1)OC(C)(C)C(c1ccccc1)=C2c1ccc(OCCN2CCCC2)cc1	5 mg/kg/day	–	–
COc1ccc2c(c1)OC(C)(C)C(c1ccccc1)C2c1ccc(OCCN2CCCC2)cc1 (stereo in doubt; 2) [ORMELOXIFENE]	50 mg/kg/day	–	–
COc1ccc2c(c1)OC(C)(C)C(c1ccccc1)C2c1ccc(OCCN2CCCC2)cc1 (stereo in doubt; 1) [ORMELOXIFENE]	0.25 mg/kg/day	–	–
COc1ccc2c(c1)OC(C)(C)C(c1ccccc1)C2c1ccc(O)cc1 (centres undefined)	–	–	Estrogenic effect [2]: 0.2; ED100 [3]: inactive
CCN(CC)CCOc1ccc(C2c3ccc(OC)cc3OC(C)(C)C2c2ccccc2)cc1.Cl (centres undefined)	0.3 mg/kg/day	–	–
COc1ccc2c(c1)OC(C)(C)C(c1ccc(O)cc1)C2c1ccccc1 (stereo in doubt; 33)	1 mg/kg/day	–	–
COc1ccc2c(c1)OC(C)(C)C(c1ccccc1)C2c1cccc(OCCN2CCCC2)c1 (stereo in doubt; 11)	–	inactive	–
COc1ccc2c(c1)OC(C)(C)C(c1ccccc1)C2c1cccc(OCCN2CCCC2)c1 (stereo in doubt; 22)	–	inactive	–
COc1ccc2c(c1)OC(C)(C)C(c1ccccc1)=C2c1ccccc1OCCN1CCCC1	–	–	ED100 [5]: inactive; relative binding affinity (RBA) [6]: inactive
COc1ccc2c(c1)OC(C)(C)C(c1ccc(O)cc1)=C2c1ccccc1	–	inactive	ED100 [7]: Active
COc1ccc2c(c1)OC(C)(C)C(c1ccccc1)=C2c1cccc(OCCN2CCCC2)c1.Cl	1 mg/kg/day	–	–
COc1ccc2c(c1)OC(C)(C)C(c1ccccc1)C2c1ccc(OCCN2CCCC2)cc1 (stereo in doubt; 2)	–	–	Estrogenic effect [8]: inactive
COc1ccc2c(c1)OC(C)(C)C(c1ccc(OCCN3CCCC3)cc1)C2c1ccccc1 (centres undefined)	2 mg/kg/day	inactive	Estrogenic effect [2]: 2.2; relative binding affinity (RBA) [6]: inactive
COc1ccc2c(c1)OC(C)(C)C(c1ccccc1)C2c1ccc(OCCN2CCCC2)cc1 (stereo in doubt; 1)	–	–	Estrogenic effect [2]: 0.56
COc1ccc2c(c1)OC(C)(C)C(c1ccccc1)C2c1ccc(OCCCN2CCCC2)cc1.Cl (centres undefined)	0.3 mg/kg/day	–	–
CC1(C)Oc2cc(O)ccc2C(c2ccc(OCCN3CCCC3)cc2)C1c1ccccc1 (centres undefined)	0.25 mg/kg/day	–	Estrogenic effect [2]: 11.8
COc1ccc2c(c1)OC(C)(C)C(c1ccccc1)C2c1ccc(OCCN(C)C)cc1.Cl (centres undefined)	2 mg/kg/day	–	–
COc1ccc2c(c1)OC(C)(C)C(c1ccccc1)C2c1ccccc1OCCN1CCCC1 (centres undefined)	–	inactive	relative binding affinity (RBA) [6]: inactive
COc1ccc2c(c1)OC(C)(C)C(c1ccc(O)cc1)C2c1ccccc1 (stereo in doubt; 31)	–	–	ED100 [5]: inactive
COc1ccc2c(c1)OC(C)(C)C(c1ccc(OCCN3CCCC3)cc1)=C2c1ccccc1	–	inactive	relative binding affinity (RBA) [6]: inactive
